# IDH1 mut inh: blocks human IDH1 R132H reductase activity; AID 624101; hit rate 0.18% among 70,000; O75874; diaphorase/resazurin fluorescence, 60 min; inhibition, % at 10 µM; in the data active = inhibition above about 34%; inconclusive = no clear call, values can overlap the other calls; inactive = below about 11%;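 note: 0% = DMSO and 100% = no enzyme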
# Target sequence (O75874 whole entry R132H): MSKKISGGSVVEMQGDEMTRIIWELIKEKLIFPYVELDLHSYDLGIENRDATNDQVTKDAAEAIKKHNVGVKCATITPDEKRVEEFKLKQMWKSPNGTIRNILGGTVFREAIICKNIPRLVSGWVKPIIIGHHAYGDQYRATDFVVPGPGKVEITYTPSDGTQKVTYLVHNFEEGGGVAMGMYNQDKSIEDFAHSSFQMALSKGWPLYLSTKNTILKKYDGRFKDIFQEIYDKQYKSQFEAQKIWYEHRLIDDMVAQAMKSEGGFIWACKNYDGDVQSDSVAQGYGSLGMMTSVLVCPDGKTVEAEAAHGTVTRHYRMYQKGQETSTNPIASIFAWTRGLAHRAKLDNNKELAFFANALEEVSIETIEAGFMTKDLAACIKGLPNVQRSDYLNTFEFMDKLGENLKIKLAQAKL
# T cruzi growth-1: inhibitors of T. cruzi proliferation; inhibition, % at 8.34 µM; hit rate 5.9% among 77,000; T. cruzi beta-gal in NIH3T3, GalScreen luminescence, 90 h;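 active = mean inhibition above about 93%, with at least 55% of replicates each passing it, limit read from the data, passing the limit was not always enough; inconclusive = only one of those two conditions holds; inactive = neither condition holds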
# GASC1 inh: inhibitors of human demethylase GASC-1 KDM4C; GST-KDM4C 2-372, H3K9me3 peptide, LANCE TR-FRET; inhibition, % at 12.5 µM; hit rate 0.15% among 96,000;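 active = mean replicate inhibition above about 25%, with at least 55% of replicates also reaching it, limit read from the data, passing the limit was not always enough; inconclusive = only one of those two conditions met; inactive = neither condition met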
#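 Material: N-terminal GST-fused human GASC-1 (KDM4C) fragment, residues 2-372. Input: 10 nM enzyme. Incubation: enzyme reaction 30 min, then detection 60 min, both room temperature. Doses: one test concentration per compound. Read-out basis: inhibition from TR-FRET ratio decrease. Detection: LANCE TR-FRET, excitation 340 nm, emissions 618 and 671 nm.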
# T cruzi growth-2: Trypanosoma cruzi proliferation inhibition; shares compounds with T cruzi growth-1; T. cruzi beta-gal in NIH3T3, GalScreen luminescence, 90 h; inhibition, % at 8.35 µM; hit rate 72% among 5,600; AID 651739;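 active = mean replicate inhibition above about 95% and at least 55% of replicates individually reaching it, limit read from the data; inconclusive = only one of the two criteria is met; inactive = neither criterion is met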
# T cruzi growth-3: Trypanosoma cruzi proliferation inhibition; T. cruzi beta-gal in NIH3T3, GalScreen luminescence, 90 h; inhibition, % at 2.09 µM; hit rate 21% among 5,600; shares compounds with T cruzi growth-1; AID 651740;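 active = mean inhibition above about 95%, with at least 55% of replicates also reaching it, limit read from the data; inconclusive = meets just one of the two conditions; inactive = meets neither condition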;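 note: plate controls were neutral control median for no effect and positive control median for full effect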
# NIH3T3 tox: NIH/3T3 (mouse) viability loss; shares compounds with T cruzi growth-1; NIH/3T3 viability, CellTiter-Glo ATP luminescence, 90 h; cytotoxicity (signal decrease), % at 8.35 µM; hit rate 14% among 5,600; AID 651742;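 active = mean signal decrease across replicates above about 35% based on untreated-well scatter, with enough replicates individually passing, limit read from the data; inconclusive = no rule stated though some were filed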;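 note: 0% = median of neutral control wells and 100% = median of positive control wells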
# 3T3 cytotox 2: kills mouse NIH/3T3 fibroblasts; NIH/3T3 viability, CellTiter-Glo ATP luminescence, 90 h; shares compounds with T cruzi growth-1; inhibition, % at 24.9 µM; hit rate 56% among 5,600; AID 651744;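 active = mean loss of cell viability signal at or above a set limit, and enough replicates individually reaching it; inconclusive = meets only the mean limit or only the replicate share; inactive = meets neither condition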;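 note: 0% = median of neutral control wells and 100% = median of positive control wells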
# * hit, by the source's call; ? = inconclusive; / = no result given. Many of the other results were omitted from the sample, so hits are more common in it than they were.
SMILES,IDH1 mut inh,T cruzi growth-1,GASC1 inh,T cruzi growth-2,T cruzi growth-3,NIH3T3 tox,3T3 cytotox 2
N#Cc1cccc(-c2ccc3c(c2)[C@@H]2[C@@H](CCN2S(=O)(=O)c2ccccc2)[C@H](CO)N3)c1,/,82.8,-0.2,/,/,/,/
COc1cccc(NC(=O)N2C[C@H](O)COC[C@H]3O[C@@H](CC(=O)NC4Cc5ccccc5C4)CC[C@@H]32)c1,/,109.3*,1.1,-6.6,-42.3,-16.1,-4.2
N#C[C@H]1[C@H](c2ccc(C#CC3CCCCC3)cc2)[C@H](CO)N1C(=O)Nc1ccc(F)cc1,/,/,5.2,/,/,/,/
OC[C@@H]1Nc2ccc(C#Cc3ccccc3)cc2[C@H]2[C@@H]1CCN2Cc1nccs1,/,?,3.1,99.2*,107.3*,31.4,99.0*
O=C(C[C@@H]1CC[C@H]2[C@@H](COC[C@@H](O)CN2C(=O)Nc2ccc(Cl)cc2)O1)NCCc1ccncc1,/,70.9,0.4,/,/,/,/
O=C(Nc1ccccc1F)N1CCCCN2[C@@H](CO)[C@H](c3ccc(C#Cc4cccnc4)cc3)[C@@H]2C1,/,122.3*,-0.1,106.2*,38.7,24.3,38.4*
O=C(Nc1ccccc1)N1CCCCN2[C@H](CO)[C@H](c3ccc(-c4ccncc4)cc3)[C@H]2C1,/,96.0*,-1.3,93.7,64.7,-27.4,-4.0
Oc1c(C(Nc2ccccn2)c2ccccn2)cc(Cl)c2cccnc12 (stereo not given),0.6,/,/,/,/,/,/
C[C@H](CO)N1C[C@H](C)[C@H](CN(C)C(=O)C2CCC2)Oc2ncc(-c3ccncc3)cc2C1=O,/,34.6,2.7,/,/,/,/
CCNC(=O)[C@@H]1[C@@H](CO)[C@@H]2Cn3c(ccc(-c4ccc(OC)cc4)c3=O)[C@H]1N2S(C)(=O)=O,/,-8.2,-2.3,/,/,/,/
O=C(N/N=C/c1ccc(O)cc1Br)c1ccccn1,0.1,/,/,/,/,/,/
CC(C)CC#Cc1ccc([C@@H]2[C@H](CO)N3CCCCN(S(=O)(=O)Cc4ccccc4)C[C@@H]23)cc1,/,93.3,-2.1,/,/,/,/
COc1ccc(-c2ccc([C@H]3[C@@H](CO)N4CCCCN(C(=O)NC(C)C)C[C@@H]34)cc2)cc1,/,81.3,-0.3,/,/,/,/
C[C@@H]1CCCCO[C@@H](CN(C)CC2CCCCC2)[C@H](C)CN([C@@H](C)CO)C(=O)c2cc(NC(=O)Nc3ccc(F)cc3)ccc2O1,/,113.7*,3.3,99.0*,77.1,20.5,106.2*
COc1cccc(-c2cnc3c(c2)C(=O)N([C@H](C)CO)C[C@H](C)[C@H](CN(C)Cc2cccc(C(F)(F)F)c2)O3)c1,4.1,?,0.4,107.1*,80.2,30.0,61.2*
C[C@@H]1CN([C@@H](C)CO)C(=O)c2cc(C3=CCCCC3)cnc2O[C@H]1CN(C)C(=O)c1cccc(F)c1,-0.9,57.2,3.3,/,/,/,/
C[C@H](O)C#Cc1ccc([C@@H]2[C@@H](CO)N3CCCCN(C(=O)c4ccc5c(c4)OCO5)C[C@@H]23)cc1,/,97.5*,10.5,105.2*,32.4,31.1,44.0*
O=C(Nc1cc(F)ccc1F)N1CCCCN2[C@H](CO)[C@H](c3ccc(-c4ccccc4)cc3)[C@H]2C1,/,40.5,-0.8,/,/,/,/
COc1ccc(S(=O)(=O)N(C)CC(=O)Nc2ccccc2F)cc1C,-0.2,/,/,/,/,/,/
Cc1ccc(S(=O)(=O)Nc2ccc3c(c2)C(=O)N([C@@H](C)CO)C[C@H](C)[C@@H](CN(C)S(=O)(=O)c2cccs2)OCCCC[C@H](C)O3)cc1,/,/,0.4,/,/,/,/
C[C@H](CO)N1C[C@H](C)[C@H](CN(C)CC2CCCCC2)Oc2ccc(NC(=O)Cn3cnnn3)cc2C1=O,-1.3,4.1,3.1,/,/,/,/
C[C@H](CO)N1C[C@H](C)[C@@H](CN(C)Cc2ccccn2)Oc2cc(C#C[C@@H](C)O)ccc2S1(=O)=O,/,-8.2,-0.6,/,/,/,/
COCCNC(=O)c1cc2c(c(-c3cccc(C4=CCCCC4)c3)n1)[C@@H](CCO)N([S@](=O)C(C)(C)C)C2,/,/,1.7,/,/,/,/
CC(C)C#Cc1ccc2c(c1)O[C@H](CN(C)Cc1ccccn1)[C@H](C)CN([C@@H](C)CO)S2(=O)=O,-2.0,74.4,/,/,/,/,/
C[C@@H]1CN([C@@H](C)CO)S(=O)(=O)c2ccc(-c3ccccc3)cc2O[C@@H]1CN(C)Cc1ccccn1,/,-21.4,-2.0,/,/,/,/

# From PubChem
